Test results published in ChEMBL document CHEMBL3616394 (Eur J Med Chem, 2015).
Active and inactive are the calls of the source. The rule behind the calls is not given here.

Legend:
[1] = biological target: Neuronal acetylcholine receptor; alpha3/beta4 (Rattus norvegicus, UniProt P04757+P12392); test: Displacement of [3H]epibatidine from rat alpha3beta4 nACHR expressed in HEK293 cells after 4 hrs by scintillation counting assay; format: cell-based; settings: for pKi: hek293
[2] = biological target: Neuronal acetylcholine receptor; alpha4/beta4 (Rattus norvegicus, UniProt P09483+P12392); test: Displacement of [3H]epibatidine from rat alpha4beta4 nACHR expressed in HEK293 cells after 4 hrs by scintillation counting assay; format: cell-based; settings: for pKi: hek293
[3] = biological target: T1, Neuronal acetylcholine receptor; alpha4/beta2 (Rattus norvegicus, UniProt P09483+P12390); test: Displacement of [3H]epibatidine from rat alpha4beta2 nAChR expressed in HEK293 cells after 4 hrs by scintillation counting assay; format: cell-based
[4] = biological target: T2, Neuronal acetylcholine receptor; alpha3/beta4 (Rattus norvegicus) (UniProt P04757+P12392); test: Agonist activity at recombinant rat alpha3beta4 nAChR expressed in HEK293 cells at 300 uM after 30 min by FLIPR potential blue assay; format: cell-based
Outline: (§1)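 Stable rat α3β4 HEK293 cells were loaded with FMP dye (0.5 mg/ml) in Krebs-HEPES buffer, pH 7.4, for 30 min at 37 °C. For antagonist runs, the test compound was included in the dye buffer and EC70-EC80 ACh was then added. Fluorescence was read at ex 525/em 565 nm, 20 s before and 70 s after ligand addition, and ΔFU taken. Runs were done in duplicate, at least three times.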

[5] = biological target: T3, Neuronal acetylcholine receptor subunit alpha-4/beta-2 (Mus musculus) (UniProt Q9ERK7+O70174); test: Agonist activity at recombinant mouse alpha4beta2 nAChR expressed in HEK293 cells at 300 uM after 30 min by FLIPR potential blue assay; format: cell-based
Outline: (§2)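 FLIPR membrane potential (FMP) dye assay on α4β2-HEK293T cells. Cells were washed in Krebs buffer (pH 7.4) and loaded with dye (0.5 mg/ml) for 30 min at 37 °C. Emission at 565 nm with excitation at 525 nm was read 20 s before and 70 s after ligand addition. Response was the ΔFU between maximal levels. Duplicate wells, at least three experiments.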

[6] = Binding affinity to Aplysia californica AChBP after 300 seconds by SPR biosensor analysis
[7] = biological target: T3, Neuronal acetylcholine receptor subunit alpha-4/beta-2 (Mus musculus); test: Agonist activity at recombinant mouse alpha4beta2 nAChR expressed in HEK293 cells at >=100 uM after 30 min by FLIPR potential blue assay; format: cell-based; outline: as §2
[8] = biological target: T3, Neuronal acetylcholine receptor subunit alpha-4/beta-2 (Mus musculus); test: Agonist activity at recombinant mouse alpha4beta2 nAChR expressed in HEK293 cells at >=30 uM after 30 min by FLIPR potential blue assay; format: cell-based; outline: as §2
[9] = biological target: Neuronal acetylcholine receptor subunit alpha-4/beta-2 (Mus musculus, UniProt O70174+Q9ERK7); test: Antagonist activity at recombinant mouse alpha4beta2 nAChR expressed in HEK293 cells assessed as inhibition of acetylcholine-induced effect after 30 min by FLIPR potential blue assay; format: cell-based
Outline: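 FMP dye assay on α4β2-HEK293T cells. Antagonist was dissolved in the dye-loading Krebs buffer (pH 7.4) and preincubated 30 min at 37 °C. EC70–EC80 ACh was then added as final agonist. 565 nm emission was read before and after addition, and inhibition curves were built from ΔFU at eight concentrations. IC50 fitted; duplicate, at least three experiments.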

[10] = biological target: T2, Neuronal acetylcholine receptor; alpha3/beta4 (Rattus norvegicus); test: Antagonist activity at recombinant rat alpha3beta4 nAChR expressed in HEK293 cells assessed as inhibition of acetylcholine-induced effect at >=100 uM after 30 min by FLIPR potential blue assay; format: cell-based; outline: as §1
[11] = biological target: T1, Neuronal acetylcholine receptor; alpha4/beta2; test: Agonist activity at rat (alpha4)3(beta2)2 nAChR expressed in Xenopus oocyte by two electrode voltage-clamp electrophysiology assay
Outline: (§3)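 Xenopus laevis oocytes were injected with about 25 ng total cRNA for rat α4 and β2. The α4:β2 ratio was 1:4 for (α4)2(β2)3 and 10:1 for (α4)3(β2)2. Oocytes were kept at 15-18 °C and recorded 2-5 days later, clamped at -60 mV. Peak currents were taken across 10 nM-10 mM agonist, with 10 min washes between applications. Currents were normalised on the same oocyte to ACh, 300 µM at (α4)2(β2)3 and 1 mM at (α4)3(β2)2.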

[12] = biological target: T1, Neuronal acetylcholine receptor; alpha4/beta2; test: Agonist activity at rat (alpha4)2(beta2)3 nAChR expressed in Xenopus oocyte by two electrode voltage-clamp electrophysiology assay; outline: as §3
[13] = biological target: Neuronal acetylcholine receptor; alpha4/beta2 (Rattus norvegicus) (UniProt P09483+P12390); test: Agonist activity at rat (alpha4)3(beta2)2 nAChR expressed in Xenopus oocyte by two electrode voltage-clamp electrophysiology assay relative to acetylcholine; outline: as §3
[14] = biological target: T1, Neuronal acetylcholine receptor; alpha4/beta2; test: Displacement of [3H]epibatidine from rat alpha4beta2 nAChR expressed in HEK293 cells after 4 hr by scintillation counting assay

T3 sequence (O70174 31-629 partner limits assumed): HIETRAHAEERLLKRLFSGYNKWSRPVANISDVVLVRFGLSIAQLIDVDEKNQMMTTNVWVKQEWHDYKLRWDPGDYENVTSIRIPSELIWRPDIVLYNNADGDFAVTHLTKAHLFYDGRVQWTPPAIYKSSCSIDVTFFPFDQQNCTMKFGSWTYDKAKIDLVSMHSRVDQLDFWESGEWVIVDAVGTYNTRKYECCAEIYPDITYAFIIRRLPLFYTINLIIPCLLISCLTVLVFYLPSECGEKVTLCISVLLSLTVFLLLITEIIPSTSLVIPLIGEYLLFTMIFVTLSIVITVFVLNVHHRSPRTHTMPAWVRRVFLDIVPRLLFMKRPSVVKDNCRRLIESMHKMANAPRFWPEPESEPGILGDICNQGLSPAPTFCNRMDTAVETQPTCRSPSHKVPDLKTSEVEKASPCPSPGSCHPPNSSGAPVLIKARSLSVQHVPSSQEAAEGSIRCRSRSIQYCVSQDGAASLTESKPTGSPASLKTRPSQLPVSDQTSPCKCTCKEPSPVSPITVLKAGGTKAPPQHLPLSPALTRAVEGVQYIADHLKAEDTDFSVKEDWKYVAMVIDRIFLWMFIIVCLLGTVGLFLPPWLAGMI
T3 sequence (Q9ERK7 26-501 limits assumed): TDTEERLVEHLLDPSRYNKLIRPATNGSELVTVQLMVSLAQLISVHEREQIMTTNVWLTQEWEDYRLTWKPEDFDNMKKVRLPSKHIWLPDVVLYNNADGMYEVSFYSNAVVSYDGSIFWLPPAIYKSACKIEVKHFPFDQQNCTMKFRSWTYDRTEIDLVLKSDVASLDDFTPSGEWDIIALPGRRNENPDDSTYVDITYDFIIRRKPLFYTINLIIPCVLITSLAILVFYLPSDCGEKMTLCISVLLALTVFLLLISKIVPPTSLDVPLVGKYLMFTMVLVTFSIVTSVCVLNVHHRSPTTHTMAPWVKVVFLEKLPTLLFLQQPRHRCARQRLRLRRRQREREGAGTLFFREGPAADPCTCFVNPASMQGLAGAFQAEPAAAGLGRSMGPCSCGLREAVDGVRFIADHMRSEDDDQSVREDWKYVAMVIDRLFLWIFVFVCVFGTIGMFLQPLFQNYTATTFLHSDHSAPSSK
Neuronal acetylcholine receptor; alpha3/beta4, sequence (P04757 whole entry): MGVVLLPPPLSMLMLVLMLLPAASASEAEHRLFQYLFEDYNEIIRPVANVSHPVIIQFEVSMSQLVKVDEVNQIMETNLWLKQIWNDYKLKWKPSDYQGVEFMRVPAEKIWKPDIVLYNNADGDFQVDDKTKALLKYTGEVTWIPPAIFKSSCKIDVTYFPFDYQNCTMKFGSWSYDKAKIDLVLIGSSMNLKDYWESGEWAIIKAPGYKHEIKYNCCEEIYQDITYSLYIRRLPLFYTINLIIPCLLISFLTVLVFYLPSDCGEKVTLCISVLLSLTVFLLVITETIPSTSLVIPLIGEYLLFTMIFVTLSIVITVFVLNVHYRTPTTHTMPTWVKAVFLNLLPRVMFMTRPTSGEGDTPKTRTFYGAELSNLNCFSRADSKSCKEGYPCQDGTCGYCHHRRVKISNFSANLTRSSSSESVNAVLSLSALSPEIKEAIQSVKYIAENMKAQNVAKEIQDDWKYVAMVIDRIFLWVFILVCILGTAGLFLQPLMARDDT
Neuronal acetylcholine receptor; alpha3/beta4, sequence (P12392 whole entry): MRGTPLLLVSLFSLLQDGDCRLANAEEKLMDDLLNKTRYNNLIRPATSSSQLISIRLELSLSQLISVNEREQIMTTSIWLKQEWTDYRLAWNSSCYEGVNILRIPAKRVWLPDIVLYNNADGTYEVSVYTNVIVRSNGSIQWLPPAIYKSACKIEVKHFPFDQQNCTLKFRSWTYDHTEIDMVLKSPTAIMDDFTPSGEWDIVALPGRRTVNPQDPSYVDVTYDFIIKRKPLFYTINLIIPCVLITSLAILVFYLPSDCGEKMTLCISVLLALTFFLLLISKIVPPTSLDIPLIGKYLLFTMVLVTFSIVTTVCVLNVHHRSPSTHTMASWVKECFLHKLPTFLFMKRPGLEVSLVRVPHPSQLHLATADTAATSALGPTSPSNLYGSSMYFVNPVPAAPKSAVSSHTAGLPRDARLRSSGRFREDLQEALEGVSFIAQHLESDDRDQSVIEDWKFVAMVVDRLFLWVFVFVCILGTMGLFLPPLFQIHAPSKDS
T1 sequence (P09483 whole entry): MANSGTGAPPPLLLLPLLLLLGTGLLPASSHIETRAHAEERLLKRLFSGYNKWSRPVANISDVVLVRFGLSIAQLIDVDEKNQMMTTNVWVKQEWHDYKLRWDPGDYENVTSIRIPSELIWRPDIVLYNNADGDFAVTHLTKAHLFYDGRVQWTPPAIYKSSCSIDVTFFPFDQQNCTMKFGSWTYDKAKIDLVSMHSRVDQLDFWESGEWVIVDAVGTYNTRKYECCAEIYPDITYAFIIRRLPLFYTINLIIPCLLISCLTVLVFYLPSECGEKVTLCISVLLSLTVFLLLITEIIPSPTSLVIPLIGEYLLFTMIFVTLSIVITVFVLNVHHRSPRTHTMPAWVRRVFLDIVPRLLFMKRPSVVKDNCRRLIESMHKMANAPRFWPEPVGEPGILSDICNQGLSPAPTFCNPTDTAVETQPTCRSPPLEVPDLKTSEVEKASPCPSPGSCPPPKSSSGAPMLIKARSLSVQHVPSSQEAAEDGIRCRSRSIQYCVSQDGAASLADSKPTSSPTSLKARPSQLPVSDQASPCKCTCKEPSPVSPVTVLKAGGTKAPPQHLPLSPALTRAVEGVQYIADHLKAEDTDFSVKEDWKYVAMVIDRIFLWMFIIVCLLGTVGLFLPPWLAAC
T1 sequence (P12390 whole entry): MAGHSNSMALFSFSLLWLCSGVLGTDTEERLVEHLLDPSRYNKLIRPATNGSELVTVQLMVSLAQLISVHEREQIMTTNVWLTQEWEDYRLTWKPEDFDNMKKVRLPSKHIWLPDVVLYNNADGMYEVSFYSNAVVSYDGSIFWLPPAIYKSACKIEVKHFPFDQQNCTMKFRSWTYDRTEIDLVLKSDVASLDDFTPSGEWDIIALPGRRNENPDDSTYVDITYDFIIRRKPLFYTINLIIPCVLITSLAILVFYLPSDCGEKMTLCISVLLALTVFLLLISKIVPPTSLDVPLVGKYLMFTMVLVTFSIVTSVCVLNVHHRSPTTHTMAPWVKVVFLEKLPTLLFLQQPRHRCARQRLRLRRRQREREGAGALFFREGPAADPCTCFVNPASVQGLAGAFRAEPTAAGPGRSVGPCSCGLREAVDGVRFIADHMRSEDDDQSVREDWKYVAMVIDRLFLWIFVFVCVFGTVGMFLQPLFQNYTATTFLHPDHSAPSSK
Neuronal acetylcholine receptor; alpha4/beta4, sequence (P09483 whole entry): as the sequence (P09483 whole entry) above
Neuronal acetylcholine receptor; alpha4/beta4, sequence (P12392 whole entry): as the sequence (P12392 whole entry) above
Neuronal acetylcholine receptor subunit alpha-4/beta-2, sequence (Q9ERK7 whole entry): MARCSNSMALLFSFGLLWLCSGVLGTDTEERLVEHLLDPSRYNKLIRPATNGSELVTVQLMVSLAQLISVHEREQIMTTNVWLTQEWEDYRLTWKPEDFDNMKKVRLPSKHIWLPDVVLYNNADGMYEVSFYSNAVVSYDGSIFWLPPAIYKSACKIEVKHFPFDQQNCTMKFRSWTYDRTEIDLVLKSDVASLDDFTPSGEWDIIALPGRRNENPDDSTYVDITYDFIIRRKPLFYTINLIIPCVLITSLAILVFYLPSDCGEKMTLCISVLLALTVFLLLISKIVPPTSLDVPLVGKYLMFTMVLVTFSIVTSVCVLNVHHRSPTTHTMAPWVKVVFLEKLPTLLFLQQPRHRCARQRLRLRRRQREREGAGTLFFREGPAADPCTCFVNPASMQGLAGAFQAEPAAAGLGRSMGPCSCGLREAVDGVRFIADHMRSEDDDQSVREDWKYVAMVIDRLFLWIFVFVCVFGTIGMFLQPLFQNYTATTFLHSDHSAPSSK
Neuronal acetylcholine receptor subunit alpha-4/beta-2, sequence (O70174 whole entry): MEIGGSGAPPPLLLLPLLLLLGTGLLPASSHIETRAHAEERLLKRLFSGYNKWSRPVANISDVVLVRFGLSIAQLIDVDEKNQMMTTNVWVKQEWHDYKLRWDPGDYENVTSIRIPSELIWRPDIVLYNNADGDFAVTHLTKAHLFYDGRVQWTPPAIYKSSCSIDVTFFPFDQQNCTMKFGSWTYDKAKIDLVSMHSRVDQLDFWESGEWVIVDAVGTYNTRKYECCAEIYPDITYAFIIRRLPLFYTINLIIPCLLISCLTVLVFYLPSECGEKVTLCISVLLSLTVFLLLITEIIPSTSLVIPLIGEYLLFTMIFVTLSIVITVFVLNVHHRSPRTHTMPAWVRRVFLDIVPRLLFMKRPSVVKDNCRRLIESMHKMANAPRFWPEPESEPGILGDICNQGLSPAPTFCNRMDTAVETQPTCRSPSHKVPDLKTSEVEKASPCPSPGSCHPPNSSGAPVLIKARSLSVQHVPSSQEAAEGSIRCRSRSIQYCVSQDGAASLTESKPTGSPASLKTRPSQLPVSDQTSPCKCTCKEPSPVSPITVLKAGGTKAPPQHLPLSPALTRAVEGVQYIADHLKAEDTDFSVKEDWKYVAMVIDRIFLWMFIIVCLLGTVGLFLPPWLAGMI

| SMILES | Ki ([1]; read-out: Ki) | Ki [2] | Ki [3] | further results |
| --- | --- | --- | --- | --- |
| Brc1ccc(N2CCCN(CCCc3ccccc3)CC2)cn1 | 2.2 µM | 1.5 µM | 0.82 µM | – |
| c1ccc(CCN2CCN(c3cccnc3)CC2)cc1 | 8.2 µM | 8.9 µM | 0.56 µM | Activity [4]: Active; Activity [5]: Active |
| Brc1cccc(CCN2CCCN(c3cccnc3)CC2)c1 | 0.78 µM | 1.9 µM | 0.13 µM | – |
| CNC(=O)OCCC(C)N(C)Cc1ccccc1 (stereo not drawn) | 300 µM | 300 µM | 300 µM | – |
| c1ccc(CCCN2CCCN(c3cccnc3)CC2)cc1 | 3.8 µM | 3.8 µM | 0.082 µM | Kd [6]: > 1 µM; pKd [6]: < 6 |
| CNC(=O)OCCC(C)N(C)CCCc1ccccc1 (stereo not drawn) | > 1000 µM | > 1000 µM | 50 µM | pKi [1]: < 3; pKi [2]: < 3 |
| CN(C)C(=O)OCCC(CCCCc1ccccc1)N(C)C (stereo not drawn) | 11 µM | 4.4 µM | 1.1 µM | Activity [4]: Active; Activity [7]: Active |
| CNC(=O)OCCC(C)N(C)CC(O)c1ccccc1 (stereo not drawn) | 1000 µM | 300 µM | 300 µM | – |
| CN(C)C(CCCCc1ccccc1)CCOc1nccn1C (stereo not drawn) | 8.3 µM | 3.7 µM | 0.76 µM | Activity [8]: Active |
| CC(CCOC(=O)N(C)C)N(C)CC(O)Cc1ccccc1 (stereo not drawn) | > 1000 µM | 100 µM | 500 µM | pKi [1]: < 3 |
| CN(C)C(=O)OCCC(COc1ccc(F)cc1)N(C)C (stereo not drawn) | 300 µM | 100 µM | 500 µM | – |
| CNC(=O)OCCC(CCCCCc1ccccc1)N(C)C (stereo not drawn) | 50 µM | 4.5 µM | 2.7 µM | – |
| c1ccc(CN2CCN(c3cccnc3)CC2)cc1 | > 300 µM | 100 µM | 9.6 µM | Ki ([1]; read-out: pKi (converted)): > 316 µM |
| CNC(=O)OCCC(CCCc1ccccc1)N(C)C (stereo not drawn) | 100 µM | 30 µM | 11 µM | Activity [4]: Active; Activity [7]: Active |
| CNC(=O)OCCC(CCCCc1ccccc1)N(C)C (stereo not drawn) | 100 µM | 30 µM | 3.6 µM | Activity [4]: Active; Activity [7]: Active |
| CN1[C@@H](CC(=O)c2ccccc2)CCC[C@H]1C[C@H](O)c1ccccc1 [LOBELINE] | – | – | – | Kd [6]: 0.013 µM; pKd [6]: 7.9 |
| CC(CCOC(=O)N(C)C)N(C)CCCc1ccccc1 (stereo not drawn) | > 1000 µM | > 1000 µM | 300 µM | pKi [1]: < 3; pKi [2]: < 3 |
| c1ccc(CCN2CCCN(c3cccnc3)CC2)cc1 | 3.4 µM | 2.4 µM | 0.11 µM | – |
| CNC(=O)OCCC(C)N(C)CCc1ccccc1 (stereo not drawn) | 300 µM | 300 µM | 30 µM | – |
| C(=C\N1CCCN(c2cccnc2)CC1)/c1ccccc1 | 2.9 µM | 1.6 µM | 0.099 µM | IC50 [9]: 1.1 µM; inhibition [10]: inactive |
| CNC(=O)OCCC(CCC(O)c1ccccc1)N(C)C (stereo not drawn) | > 300 µM | 100 µM | 100 µM | Ki ([1]; read-out: pKi (converted)): > 316 µM |
| c1ccc(CN2CCCN(c3cccnc3)CC2)cc1 | 2.6 µM | 3.4 µM | 0.104 µM | EC50 [11]: 7.9 µM; EC50 [12]: 1.8 µM; Kd [6]: > 1 µM; pKd [6]: < 6; Rmax [13]: 6 |
| CN(C)C(=O)OCCC(COc1ccccn1)N(C)C (stereo not drawn) | 300 µM | 300 µM | 100 µM | – |
| c1ccc(CCCN2CCN(c3cccnc3)CC2)cc1 | 20 µM | 3.5 µM | 0.49 µM | Activity [4]: Active; Activity [7]: Active |
| c1cncc(N2CCCNCC2)c1 | – | – | – | Ki [14]: 0.00072 µM |
| CN(C)C(=O)OCCC(CCCc1ccccc1)N(C)C (stereo not drawn) | 13 µM | 4.9 µM | 1.9 µM | Activity [4]: Active; Activity [7]: Active |
| CN(C)C(=O)OCCC(CCC(O)c1ccccc1)N(C)C (stereo not drawn) | 5.9 µM | 6.7 µM | 30 µM | Ki ([1]; read-out: pKi (converted)): 6.03 µM |
